What was measured:
[1] = target: T1, Galectin-3 (Homo sapiens, UniProt P17931); experiment: Binding affinity to human galectin 3 by surface plasma resonance analysis
Summary of the method: (§1)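 Recombinant human Gal-3 amine-coupled to a CM5 chip (about 1000 RU) with an ethanolamine reference channel. Analytes were serially diluted in 0.01 M HEPES pH 7.4, 0.15 M NaCl and 0.005% P20, then run at 25 °C and 30 μL/min with 120 s association and 300 s dissociation, followed by 3 M MgCl2 regeneration. EC50 was taken from the fitted binding curve.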

[2] = target: T1, Galectin-3; experiment: Inhibition of human galectin 3 binding to human A549 cells incubated for 1 hr; format: cell-based
Summary of the method: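 A549 cells were grown in plates, fixed, and blocked overnight at 4 °C with 3% BSA in PBS. Biotinylated Gal-3 (5 μg/ml), premixed with compound at 3–300 μM, was then added for 1 h at 4 °C. Bound Gal-3 was detected with streptavidin-HRP and TMB, stopped with 1 M HCl, and read at OD450. Percent inhibition came from a Gal-3 standard curve, and EC50 from a five-parameter asymmetric fit.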

[3] = target: T1, Galectin-3; experiment: Binding affinity to human galectin 3 assessed as relative affinity by surface plasma resonance analysis; summary of the method: as §1
[4] = target: T1, Galectin-3; experiment: Binding affinity to human galectin 3 assessed as relative affinity per sugar unit on cyclodextrin by surface plasma resonance analysis; summary of the method: as §1

T1 sequence (P17931 whole entry): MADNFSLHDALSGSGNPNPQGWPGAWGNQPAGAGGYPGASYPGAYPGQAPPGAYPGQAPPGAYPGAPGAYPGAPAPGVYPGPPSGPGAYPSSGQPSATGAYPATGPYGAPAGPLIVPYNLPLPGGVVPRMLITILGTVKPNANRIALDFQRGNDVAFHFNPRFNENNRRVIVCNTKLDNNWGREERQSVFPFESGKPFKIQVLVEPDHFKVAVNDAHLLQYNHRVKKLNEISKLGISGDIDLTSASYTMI

Row | Compound | EC50 [1] [µM] | EC50 [2] [µM] | relative binding affinity (RBA) [3] | relative binding affinity (RBA) [4]
1 | CC(=O)N[C@H]1[C@@H](OCCOCCOCCn2cc(CCC(=O)NC[C@H]3O[C@@H]4O[C@H]5[C@H](O)[C@@H](O)[C@@H](O[C@H]6[C@H](O)[C@@H](O)[C@@H](O[C@H]7[C@H](O)[C@@H](O)[C@@H](O[C@H]8[C@H](O)[C@@H](O)[C@@H](O[C@H]9[C@H](O)[C@@H](O)[C@@H](O[C@H]%10[C@H](O)[C@@H](O)[C@@H](O[C@H]3[C@H](O)[C@H]4O)O[C@@H]%10CNC(=O)CCc3cn(CCOCCOCCO[C@H]4O[C@H](CO)[C@H](O)[C@H](O)[C@H]4NC(C)=O)nn3)O[C@@H]9CNC(=O)CCc3cn(CCOCCOCCO[C@H]4O[C@H](CO)[C@H](O)[C@H](O)[C@H]4NC(C)=O)nn3)O[C@@H]8CNC(=O)CCc3cn(CCOCCOCCO[C@H]4O[C@H](CO)[C@H](O)[C@H](O)[C@H]4NC(C)=O)nn3)O[C@@H]7CNC(=O)CCc3cn(CCOCCOCCO[C@H]4O[C@H](CO)[C@H](O)[C@H](O)[C@H]4NC(C)=O)nn3)O[C@@H]6CNC(=O)CCc3cn(CCOCCOCCO[C@H]4O[C@H](CO)[C@H](O)[C@H](O)[C@H]4NC(C)=O)nn3)O[C@@H]5CNC(=O)CCc3cn(CCOCCOCCO[C@H]4O[C@H](CO)[C@H](O)[C@H](O)[C@H]4NC(C)=O)nn3)nn2)O[C@H](CO)[C@H](O)[C@@H]1O | 1.37 | 1.5 | 1070 | 153
2 | O=C(CCc1cn(CCOCCOCCO[C@@H]2O[C@H](CO)[C@@H](O[C@@H]3O[C@H](CO)[C@H](O)[C@H](O)[C@H]3O)[C@H](O)[C@H]2O)nn1)NC[C@H]1O[C@@H]2O[C@H]3[C@H](O)[C@@H](O)[C@@H](O[C@H]4[C@H](O)[C@@H](O)[C@@H](O[C@H]5[C@H](O)[C@@H](O)[C@@H](O[C@H]6[C@H](O)[C@@H](O)[C@@H](O[C@H]7[C@H](O)[C@@H](O)[C@@H](O[C@H]8[C@H](O)[C@@H](O)[C@@H](O[C@H]1[C@H](O)[C@H]2O)O[C@@H]8CNC(=O)CCc1cn(CCOCCOCCO[C@@H]2O[C@H](CO)[C@@H](O[C@@H]8O[C@H](CO)[C@H](O)[C@H](O)[C@H]8O)[C@H](O)[C@H]2O)nn1)O[C@@H]7CNC(=O)CCc1cn(CCOCCOCCO[C@@H]2O[C@H](CO)[C@@H](O[C@@H]7O[C@H](CO)[C@H](O)[C@H](O)[C@H]7O)[C@H](O)[C@H]2O)nn1)O[C@@H]6CNC(=O)CCc1cn(CCOCCOCCO[C@@H]2O[C@H](CO)[C@@H](O[C@@H]6O[C@H](CO)[C@H](O)[C@H](O)[C@H]6O)[C@H](O)[C@H]2O)nn1)O[C@@H]5CNC(=O)CCc1cn(CCOCCOCCO[C@@H]2O[C@H](CO)[C@@H](O[C@@H]5O[C@H](CO)[C@H](O)[C@H](O)[C@H]5O)[C@H](O)[C@H]2O)nn1)O[C@@H]4CNC(=O)CCc1cn(CCOCCOCCO[C@@H]2O[C@H](CO)[C@@H](O[C@@H]4O[C@H](CO)[C@H](O)[C@H](O)[C@H]4O)[C@H](O)[C@H]2O)nn1)O[C@@H]3CNC(=O)CCc1cn(CCOCCOCCO[C@@H]2O[C@H](CO)[C@@H](O[C@@H]3O[C@H](CO)[C@H](O)[C@H](O)[C@H]3O)[C@H](O)[C@H]2O)nn1 | 25.3 | 23.5 | 58.1 | 8.29
3 | CC(=O)N[C@H]1[C@@H](OCCOCCOCCn2cc(CCC(=O)NC[C@H]3O[C@@H]4O[C@H]5[C@H](O)[C@@H](O)[C@@H](O[C@H]6[C@H](O)[C@@H](O)[C@@H](O[C@H]7[C@H](O)[C@@H](O)[C@@H](O[C@H]8[C@H](O)[C@@H](O)[C@@H](O[C@H]9[C@H](O)[C@@H](O)[C@@H](O[C@H]%10[C@H](O)[C@@H](O)[C@@H](O[C@H]3[C@H](O)[C@H]4O)O[C@@H]%10CNC(=O)CCc3cn(CCOCCOCCO[C@H]4O[C@H](CO)[C@H](O)[C@H](O[C@@H]%10O[C@H](CO)[C@H](O)[C@H](O)[C@H]%10O)[C@H]4NC(C)=O)nn3)O[C@@H]9CNC(=O)CCc3cn(CCOCCOCCO[C@H]4O[C@H](CO)[C@H](O)[C@H](O[C@@H]9O[C@H](CO)[C@H](O)[C@H](O)[C@H]9O)[C@H]4NC(C)=O)nn3)O[C@@H]8CNC(=O)CCc3cn(CCOCCOCCO[C@H]4O[C@H](CO)[C@H](O)[C@H](O[C@@H]8O[C@H](CO)[C@H](O)[C@H](O)[C@H]8O)[C@H]4NC(C)=O)nn3)O[C@@H]7CNC(=O)CCc3cn(CCOCCOCCO[C@H]4O[C@H](CO)[C@H](O)[C@H](O[C@@H]7O[C@H](CO)[C@H](O)[C@H](O)[C@H]7O)[C@H]4NC(C)=O)nn3)O[C@@H]6CNC(=O)CCc3cn(CCOCCOCCO[C@H]4O[C@H](CO)[C@H](O)[C@H](O[C@@H]6O[C@H](CO)[C@H](O)[C@H](O)[C@H]6O)[C@H]4NC(C)=O)nn3)O[C@@H]5CNC(=O)CCc3cn(CCOCCOCCO[C@H]4O[C@H](CO)[C@H](O)[C@H](O[C@@H]5O[C@H](CO)[C@H](O)[C@H](O)[C@H]5O)[C@H]4NC(C)=O)nn3)nn2)O[C@H](CO)[C@H](O)[C@@H]1OC1O[C@H](CO)[C@H](O)[C@H](O)[C@H]1O (stereo not given in full) | 3.16 | 10.5 | 464 | 66.4

Results, then the compound that gave them:

Row | EC50 [1] [µM] | EC50 [2] [µM] | relative binding affinity (RBA) [3] | relative binding affinity (RBA) [4] | Compound
4 |  |  | < 1.47 |  | CC(=O)N[C@H]1[C@@H](OCCOCCOCCN=[N+]=[N-])O[C@H](CO)[C@H](O)[C@@H]1O[C@@H]1O[C@H](CO)[C@H](O)[C@H](O)[C@H]1O
5 |  |  | < 1.47 |  | [N-]=[N+]=NCCOCCOCCO[C@@H]1O[C@H](CO)[C@@H](O[C@@H]2O[C@H](CO)[C@H](O)[C@H](O)[C@H]2O)[C@H](O)[C@H]1O
6 |  |  | < 1.47 |  | CC(=O)N[C@H]1[C@@H](OCCOCCOCCN=[N+]=[N-])O[C@H](CO)[C@H](O)[C@@H]1O
